Measured values published in PMC6601336 (ACS chemical biology, 2019).
Residue numbers refer to the chain shown, from its start.

Legend:
[1] = target: T1, WT LasR LBD (Pseudomonas aeruginosa, UniProt P25084); assay: Protein solubility assay, WT LasR LBD produced in E. coli; type: cell-based; conditions: 10 μM compound
T1 sequence (P25084 1-173 limits assumed): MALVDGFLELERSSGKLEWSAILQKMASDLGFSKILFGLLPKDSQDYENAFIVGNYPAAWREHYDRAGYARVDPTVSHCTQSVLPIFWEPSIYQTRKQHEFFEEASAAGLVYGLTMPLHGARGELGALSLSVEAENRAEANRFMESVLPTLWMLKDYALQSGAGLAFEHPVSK
Method in brief: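 E. coli BL21(DE3) with plasmid-borne 6xHis-WT LasR LBD were grown overnight, diluted 1:500 in LB with ampicillin and grown to OD600 0.5. Cells were induced with 1 mM IPTG plus test compound at 10 μM final, then shaken 4 h at 25°C or 37°C. Whole-cell lysate and soluble fractions were compared by band intensity. Fraction soluble = soluble band / whole-cell lysate band.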

[2] = target: T2, LasR LBD (Pseudomonas aeruginosa, UniProt P25084); assay: Thermal shift assay, LasR LBD:BB0126; type: binding
T2 sequence (P25084 1-173 limits assumed): T1 sequence (P25084 1-173 limits assumed)
Method in brief: (§1)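 6xHis-LasR LBD (WT or T75V/Y93F/A127W) was expressed in E. coli BL21(DE3) with 1 mM IPTG and 100 μM ligand (4 h, 25°C), then purified by Ni-NTA and size exclusion. Ligand-bound protein at 5 μM in 20 mM Tris-HCl pH 8, 200 mM NaCl, 1 mM DTT, with DMSO or 10 μM ligand, stood 15 min at room temperature. SYPRO Orange was added just before the run. Heating from 25 to 99°C at 0.05°C/s; fluorescence on ROX setting.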

[3] = target: T3, WT LasR (Pseudomonas aeruginosa, UniProt P25084); assay: Pyocyanin assay, ΔlasI strain with WT LasR; type: cell-based, Pseudomonas aeruginosa PA14; conditions: 10 μM
T3 sequence (P25084 1-239): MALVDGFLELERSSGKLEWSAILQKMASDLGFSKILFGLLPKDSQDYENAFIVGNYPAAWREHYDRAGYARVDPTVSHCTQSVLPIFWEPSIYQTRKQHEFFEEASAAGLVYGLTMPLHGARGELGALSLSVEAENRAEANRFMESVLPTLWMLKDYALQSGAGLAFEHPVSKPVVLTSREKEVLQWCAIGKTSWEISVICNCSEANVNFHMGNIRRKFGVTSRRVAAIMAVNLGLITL
Method in brief: (§2)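 Overnight LB cultures of PA14 lasI (WT lasR) or lasI lasR T75V/Y93F/A127W were grown at 37°C, diluted (100 μL into 3 mL LB) and shaken 8 h at 37°C. They were then diluted 2 μL into 2 mL LB with DMSO or compound and shaken 17 h at 37°C. OD600 was read, then supernatant OD695 after centrifugation. Pyocyanin = OD695/OD600. n=3, SEM.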

[4] = target: T4, LasR LBD T75V/Y93F/A127W (Pseudomonas aeruginosa, UniProt P25084, A127W/T75V/Y93F); assay: Thermal shift assay, LasR LBD T75V/Y93F/A127W:BB0126; type: binding; conditions: for effect of excess ligand on Tm: LasR LBD T75V/Y93F/A127W:BB0126 with 10 μM excess ligand
T4 sequence (P25084 1-173 T75V/Y93F/A127W limits assumed): T1 sequence (P25084 1-173 limits assumed) with T75V, Y93F, A127W
Method in brief: as §1

[5] = target: T5, LasR T75V/Y93F/A127W (Pseudomonas aeruginosa, UniProt P25084, A127W/T75V/Y93F); assay: P. aeruginosa PA14 rhlA-mNG reporter assay, lasR T75V/Y93F/A127W; type: cell-based, Pseudomonas aeruginosa PA14; conditions: ΔlasI P. aeruginosa PA14, 10 μM
T5 sequence (P25084 1-239 T75V/Y93F/A127W): T3 sequence (P25084 1-239) with T75V, Y93F, A127W
Method in brief: (§3)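 P. aeruginosa PA14 lasI strains carried WT or T75V/Y93F/A127W lasR at the native chromosomal locus and a chromosomal prhlA-mNG fusion. Overnight cultures were diluted 1:1000 in LB with test compound at 10 μM and grown at 37°C for 8 h. Cells were pelleted and resuspended in PBS. Fluorescence was read at ex 485/em 535 nm, with A600 measured in parallel. n=3, SEM; multiple t-tests.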

[6] = target: T6, LasR T75V (Pseudomonas aeruginosa, UniProt P25084, T75V); assay: E. coli lasB-lux reporter assay, LasR T75V; type: cell-based
T6 sequence (P25084 1-239 T75V): T3 sequence (P25084 1-239) with T75V

[7] = tested on: WT LasR; assay: E. coli lasB-lux reporter assay, WT LasR; type: cell-based, Pseudomonas aeruginosa; conditions: LasR T75V, Y93F and A127W single mutations, each relative to WT LasR
[8] = target: T3, WT LasR; assay: E. coli lasB-lux reporter assay, WT LasR; type: cell-based
[9] = target: T7, LasR T75V/Y93F (Pseudomonas aeruginosa, UniProt P25084, T75V/Y93F); assay: E. coli lasB-lux reporter assay, LasR T75V/Y93F; type: cell-based
T7 sequence (P25084 1-239 T75V/Y93F): T3 sequence (P25084 1-239) with T75V, Y93F

[10] = target: T8, LasR T75V/A127W (Pseudomonas aeruginosa, UniProt P25084, A127W/T75V); assay: E. coli lasB-lux reporter assay, LasR T75V/A127W; type: cell-based
T8 sequence (P25084 1-239 T75V/A127W): T3 sequence (P25084 1-239) with T75V, A127W

[11] = target: T5, LasR T75V/Y93F/A127W; assay: Pyocyanin assay, ΔlasI strain with LasR T75V/Y93F/A127W; type: cell-based, Pseudomonas aeruginosa PA14; conditions: 10 μM
Method in brief: as §2

[12] = tested on: luciferase; assay: Off-target inhibition of luciferase in the E. coli lasB-lux reporter strain; type: cell-based; conditions: high concentrations (>10 μM)
[13] = target: T3, WT LasR; assay: P. aeruginosa PA14 rhlA-mNG reporter assay, WT lasR; type: cell-based, Pseudomonas aeruginosa PA14; conditions: ΔlasI P. aeruginosa PA14, 10 μM
Method in brief: as §3

[14] = target: T5, LasR T75V/Y93F/A127W; assay: E. coli lasB-lux reporter assay, LasR T75V/Y93F/A127W; type: cell-based
[15] = target: T9, LasR R61A (Pseudomonas aeruginosa, UniProt P25084, R61A); assay: E. coli lasB-lux reporter assay, LasR R61A; type: cell-based
T9 sequence (P25084 1-239 R61A): T3 sequence (P25084 1-239) with R61A

[16] = target: T10, LasR Y93F (Pseudomonas aeruginosa, UniProt P25084, Y93F); assay: E. coli lasB-lux reporter assay, LasR Y93F; type: cell-based
T10 sequence (P25084 1-239 Y93F): T3 sequence (P25084 1-239) with Y93F

[17] = target: T11, LasR Y93F/A127W (Pseudomonas aeruginosa, UniProt P25084, A127W/Y93F); assay: E. coli lasB-lux reporter assay, LasR Y93F/A127W; type: cell-based
T11 sequence (P25084 1-239 Y93F/A127W): T3 sequence (P25084 1-239) with Y93F, A127W

| SMILES | soluble WT LasR LBD ([1]; induction at 25°C) | pyocyanin production [3] | effect of excess ligand on Tm [4] | activation of prhlA-mNG [5] | EC50 [6] [nM] | EC50 [8] [nM] | EC50 [9] [nM] | EC50 [10] [nM] | pyocyanin production [11] | off-target inhibition of luciferase [12] | activation of prhlA-mNG [13] | EC50 [14] [nM] | also measured |
| --- | --- | --- | --- | --- | --- | --- | --- | --- | --- | --- | --- | --- | --- |
| CCCCCCCCCC(=O)CC(=O)N[C@H]1CCOC1=O [3OC12HSL, N-3-oxo-dodecanoyl-L-homoserine lactone, reference compound] | yielded soluble WT LasR LBD | induced pyocyanin production | had no effect |  |  |  |  |  |  |  |  |  | stabilization by exogenous ligand ([2]; LasR LBD:BB0126 with 10 μM exogenous 3OC12HSL): highly effective at binding to and stabilizing the LasR LBD |
| CS(=O)(=O)c1cccc(OCCCC(=O)N[C@H]2C[C@@H]3C[C@@H]3C2=O)c1 (relative stereo) [BB0126, 4-(3-(methylsulfonyl)phenoxy)-N-(rel-(1S,3S,5S)-2-oxobicyclo[3.1.0]hexan-3-yl)butanamide] | yielded soluble WT LasR LBD |  | further enhanced the Tm | activated the reporter | 1500 | > 3100 | 600 | 50 | responded to BB0126 | caused off-target inhibition of luciferase | not in response to BB0126 | 50 | soluble WT LasR LBD ([1]; induction at 37°C): significantly less soluble; melting temperature peak ([2]; LasR LBD:BB0126 in the presence of excess BB0126 (10 μM)): 49.9 °C; thermal stability of the complex ([2]; LasR LBD:BB0126 without additional ligand): unstable above room temperature; fold lower EC50 with the mutations [7]: 2-to 6 fold; EC50 [15]: > 10000 nM; Tm ([4]; LasR LBD T75V/Y93F/A127W:BB0126 without additional ligand): 46.8 °C |
| O=C(CCCOc1cccc(Br)c1)N[C@H]1C[C@@H]2C[C@@H]2C1=O (relative stereo) [BB0020, 4-(3-bromophenoxy)-N-(rel-(1S,3S,5S)-2-oxobicyclo[3.1.0]hexan-3-yl)butanamide] | yielded soluble WT LasR LBD | activated both LasR alleles equally |  | activated the reporter | 15 | 6 | 20 | 20 | activated both LasR alleles equally | caused off-target inhibition of luciferase | activated prhlA-mNG | 20 | EC50 [16]: 15 nM; EC50 [17]: 100 nM |
